What all share (format): functional
For test [1], the system named is Listeria monocytogenes. In words: Antimicrobial activity against Listeria monocytogenes by broth microdilution method. The procedure, abridged: (§1)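 MIC by CLSI broth microdilution in Mueller-Hinton broth. Daptomycin testing used broth supplemented with calcium at physiological level (50 μg/ml). Vancomycin and linezolid were tested from standard powders. Control strains were S. aureus ATCC 29213 and Enterococcus faecalis 29212.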
Background: Broth dilution looks for growth in wells or tubes with falling amounts of substance.

Test [2] relates to Pediococcus. As to the kind of experiment: Antimicrobial activity against Pediococcus spp. by broth microdilution method. The procedure, abridged: as §1
In test [3] the test system is Leuconostoc. In words: Antimicrobial activity against Leuconostoc spp. by broth microdilution method. The procedure, abridged:
as §1

Test [4] has as its system Rhodococcus sp. In words: Antimicrobial activity against Rhodococcus spp. by broth microdilution method. The conditions noted are these: Rhodococcus sp. (in: high G+C Gram-positive bacteria). In a few lines:
as §1

Test [5] deals with Nocardia brasiliensis. In words: Antimicrobial activity against Nocardis brasiliensis by broth microdilution method. The procedure, abridged: as §1
For test [6], the system named is Nocardia asteroides. In words: Antimicrobial activity against Nocardia asteroides by broth microdilution method. In a few lines:
as §1

The test system of test [7] is Nocardia sp. In words: Antimicrobial activity against Nocardia spp. by broth microdilution method. The procedure, abridged: as §1
In test [8] the test system is Listeria monocytogenes. As to the kind of experiment: Antimicrobial activity against Listeria monocytogenes by Etest. In a few lines: (§2)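 Daptomycin MIC read from an Etest strip carrying a daptomycin-plus-calcium gradient, run per manufacturer's instructions. Each isolate was compared with its broth microdilution MIC (Mueller-Hinton broth, 50 μg/ml calcium). Agreement was defined as within 1 twofold dilution. Mean log2 difference was tested by one-sample t test.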

For test [9], the system named is Pediococcus. In words: Antimicrobial activity against Pediococcus spp. by Etest. The procedure, abridged: as §2
The subject of test [10] is Leuconostoc. As to the kind of experiment: Antimicrobial activity against Leuconostac spp. by Etest. The procedure, abridged: as §2
For test [11], the system named is Rhodococcus sp. As to the kind of experiment: Antimicrobial activity against Rhodococcus spp. by Etest. The conditions noted are these: Rhodococcus sp. (in: high G+C Gram-positive bacteria). The procedure, abridged:
as §2

The test system of test [12] is Nocardia brasiliensis. As to the kind of experiment: Antimicrobial activity against Nocardis brasiliensis by Etest. The procedure, abridged: as §2
The test system of test [13] is Nocardia asteroides. As to the kind of experiment: Antimicrobial activity against Nocardia asteroids by Etest. In a few lines: as §2
Test [14] deals with Nocardia sp. In words: Antimicrobial activity against Nocardia spp. by Etest. The procedure, abridged: as §2

Results on 3 compounds are retold here after ChEMBL document CHEMBL1146199, “Daptomycin susceptibility of unusual gram-positive bacteria: comparison of results obtained by the Etest and the broth microdilution method” (2007).

Values after ≈ are worked out from the molar mass of the structure shown.

For the compound `CN[C@H](CC(C)C)C(=O)N[C@H]1C(=O)N[C@@H](CC(N)=O)C(=O)N[C@H]2C(=O)N[C@H]3C(=O)N[C@H](C(=O)N[C@H](C(=O)O)c4cc(O)cc(O)c4-c4cc3ccc4O)[C@H](O)c3ccc(c(Cl)c3)Oc3cc2cc(c3O[C@@H]2O[C@H](CO)[C@@H](O)[C@H](O)[C@H]2O[C@H]2C[C@](C)(N)[C@H](O)[C@H](C)O2)Oc2ccc(cc2Cl)[C@H]1O` [VANCOMYCIN], the MIC50 in the test with Listeria monocytogenes [1] was 1 µg/mL (≈ 0.69 µM); against Pediococcus [2], more than 64 µg/mL; in the test on Leuconostoc [3], more than 64 µg/mL; against Rhodococcus sp. [4], 1 µg/mL (≈ 0.69 µM); with Nocardia brasiliensis [5] it was more than 64 µg/mL; against Nocardia asteroides [6] it was more than 64 µg/mL. In the test on Nocardia sp. [7], this compound yielded an MIC50 of more than 64 µg/mL. Besides, the MIC90 was 1 µg/mL (≈ 0.69 µM) against Listeria monocytogenes [1]; more than 64 µg/mL against Pediococcus [2]; more than 64 µg/mL against Leuconostoc [3]; more than 64 µg/mL with Rhodococcus sp. [4]; more than 64 µg/mL against Nocardia brasiliensis [5]; more than 64 µg/mL in the test with Nocardia asteroides [6]. Further, the MIC90 in the test with Nocardia sp. [7] was more than 64 µg/mL.

As to `CC(=O)NC[C@H]1CN(c2ccc(N3CCOCC3)c(F)c2)C(=O)O1` [LINEZOLID], the MIC50 against Listeria monocytogenes [1] turned out to be 2 µg/mL (≈ 5.93 µM); in the test with Pediococcus [2] it was 2 µg/mL (≈ 5.93 µM); in the test with Leuconostoc [3] it was 4 µg/mL (≈ 11.9 µM); in the test with Rhodococcus sp. [4] it was 1 µg/mL (≈ 2.96 µM); in the test on Nocardia brasiliensis [5], 8 µg/mL (≈ 23.7 µM); in the test on Nocardia asteroides [6] it was 4 µg/mL (≈ 11.9 µM). The compound also yielded an MIC50 in the test with Nocardia sp. [7] of 4 µg/mL (≈ 11.9 µM). Besides, the MIC90 against Listeria monocytogenes [1] turned out to be 2 µg/mL (≈ 5.93 µM); in the test on Pediococcus [2], 4 µg/mL (≈ 11.9 µM); against Leuconostoc [3], 4 µg/mL (≈ 11.9 µM); in the test on Rhodococcus sp. [4], 2 µg/mL (≈ 5.93 µM); against Nocardia brasiliensis [5], 8 µg/mL (≈ 23.7 µM); against Nocardia asteroides [6], 4 µg/mL (≈ 11.9 µM). In the test with Nocardia sp. [7], this compound had an MIC90 of 4 µg/mL (≈ 11.9 µM).

In the case of `CCCCCCCCCC(=O)N[C@@H](Cc1c[nH]c2ccccc12)C(=O)N[C@H](CC(N)=O)C(=O)N[C@@H](CC(=O)O)C(=O)N[C@@H]1C(=O)NCC(=O)N[C@@H](CCCN)C(=O)N[C@@H](CC(=O)O)C(=O)N[C@H](C)C(=O)N[C@@H](CC(=O)O)C(=O)NCC(=O)N[C@H](CO)C(=O)N[C@@H]([C@H](C)CC(=O)O)C(=O)N[C@@H](CC(=O)c2ccccc2N)C(=O)O[C@@H]1C`, the MIC50 in the test with Listeria monocytogenes [1] is 4 µg/mL (≈ 2.47 µM); in the test on Listeria monocytogenes [8] it was 3 µg/mL (≈ 1.85 µM); in the test with Pediococcus [2], 0.25 µg/mL (≈ 0.154 µM); in the test on Pediococcus [9], 0.25 µg/mL (≈ 0.154 µM); in the test with Leuconostoc [3], 0.12 µg/mL (≈ 0.074 µM); against Leuconostoc [10] it was 0.25 µg/mL (≈ 0.154 µM). Also, the MIC50 in the test on Rhodococcus sp. [4] is more than 64 µg/mL; in the test with Rhodococcus sp. [11], 96 µg/mL (≈ 59.2 µM); in the test on Nocardia brasiliensis [5], more than 64 µg/mL; in the test with Nocardia brasiliensis [12], more than 256 µg/mL; in the test on Nocardia asteroides [6] it was more than 64 µg/mL; against Nocardia asteroides [13], more than 256 µg/mL. For the same compound, the MIC50 against Nocardia sp. [7] is more than 64 µg/mL; in the test with Nocardia sp. [14] it was more than 256 µg/mL. Besides, the MIC90 with Listeria monocytogenes [1] was determined as 4 µg/mL (≈ 2.47 µM); against Listeria monocytogenes [8] it was 4 µg/mL (≈ 2.47 µM); in the test on Pediococcus [2], 0.5 µg/mL (≈ 0.309 µM); with Pediococcus [9] it was 0.5 µg/mL (≈ 0.309 µM); in the test on Leuconostoc [3], 0.25 µg/mL (≈ 0.154 µM); with Leuconostoc [10] it was 0.5 µg/mL (≈ 0.309 µM). In addition, the MIC90 was more than 64 µg/mL against Rhodococcus sp. [4]; more than 256 µg/mL with Rhodococcus sp. [11]; more than 64 µg/mL with Nocardia brasiliensis [5]; more than 256 µg/mL against Nocardia brasiliensis [12]; more than 64 µg/mL in the test on Nocardia asteroides [6]; more than 256 µg/mL with Nocardia asteroides [13]. Besides, the MIC90 was more than 64 µg/mL against Nocardia sp. [7] and more than 256 µg/mL with Nocardia sp. [14].

The term MIC50 denotes an inhibitory concentration at the 50% level, which refers to growth in some studies and to a panel of isolates in others. Usually MIC90 stands for an inhibitory concentration at the 90% level, which refers to growth in some studies and to a panel of isolates in others. Low values mean higher susceptibility, high ones lower susceptibility.
